Activity calls are given as the source filed them. The calls are words filed in the database; no cut-off is given here.
What was measured:
Homo sapiens [1] = organism: Homo sapiens; test: Binding affinity to peripheral-type BZD receptor (unknown origin) at 10 uM by radioligand displacement assay relative to control
Homo sapiens [2] = organism: Homo sapiens; test: Binding affinity to PCP receptor (unknown origin) at 10 uM by radioligand displacement assay relative to control
[3] = target: Kappa-type opioid receptor (Homo sapiens) (UniProt P41145); test: Binding affinity to kappa opioid receptor (unknown origin) at 10 uM by radioligand displacement assay relative to control
[4] = target: Sigma non-opioid intracellular receptor 1 (Rattus norvegicus) (UniProt Q9R0C9); test: Positive allosteric modulation of Wistar rat sigma 1 receptor assessed as potentiation of PB-28 effect on electrically-stimulated vas deferens contraction at 10 uM preincubated for 10 mins followed by PB-28 addition
Sequence of Sigma non-opioid intracellular receptor 1 (Rattus norvegicus) (Q9R0C9 whole entry): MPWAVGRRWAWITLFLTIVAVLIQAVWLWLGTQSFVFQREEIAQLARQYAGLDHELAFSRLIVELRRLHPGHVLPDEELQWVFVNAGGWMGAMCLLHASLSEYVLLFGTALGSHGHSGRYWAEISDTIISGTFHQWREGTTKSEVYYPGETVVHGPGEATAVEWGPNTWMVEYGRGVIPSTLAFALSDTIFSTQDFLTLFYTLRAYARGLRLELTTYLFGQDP

Mus musculus [5] = test: Cognitive enhancing effect in ip dosed ICR mouse assessed as increase in retention latency administered 60 mins prior to testing measured after 24 hrs by passive avoidance test; type: functional, organism-based
Mus musculus [6] = test: Cognitive enhancing effect in ICR mouse assessed as increase in retention latency at 1 mg/kg, ip administered 60 mins prior to testing measured after 24 hrs by passive avoidance test relative to control; type: functional; details: route intraperitoneal
[7] = target: Galanin receptor type 2 (Homo sapiens) (UniProt O43603); test: Binding affinity to human GAL2 receptor at 10 uM by radioligand displacement assay relative to control
[8] = target: Sodium-dependent serotonin transporter (Homo sapiens) (UniProt P31645); test: Binding affinity to human serotonin 5-HT transporter at 10 uM by radioligand displacement assay relative to control
Sequence of Sodium-dependent serotonin transporter (Homo sapiens) (P31645 whole entry, looked up): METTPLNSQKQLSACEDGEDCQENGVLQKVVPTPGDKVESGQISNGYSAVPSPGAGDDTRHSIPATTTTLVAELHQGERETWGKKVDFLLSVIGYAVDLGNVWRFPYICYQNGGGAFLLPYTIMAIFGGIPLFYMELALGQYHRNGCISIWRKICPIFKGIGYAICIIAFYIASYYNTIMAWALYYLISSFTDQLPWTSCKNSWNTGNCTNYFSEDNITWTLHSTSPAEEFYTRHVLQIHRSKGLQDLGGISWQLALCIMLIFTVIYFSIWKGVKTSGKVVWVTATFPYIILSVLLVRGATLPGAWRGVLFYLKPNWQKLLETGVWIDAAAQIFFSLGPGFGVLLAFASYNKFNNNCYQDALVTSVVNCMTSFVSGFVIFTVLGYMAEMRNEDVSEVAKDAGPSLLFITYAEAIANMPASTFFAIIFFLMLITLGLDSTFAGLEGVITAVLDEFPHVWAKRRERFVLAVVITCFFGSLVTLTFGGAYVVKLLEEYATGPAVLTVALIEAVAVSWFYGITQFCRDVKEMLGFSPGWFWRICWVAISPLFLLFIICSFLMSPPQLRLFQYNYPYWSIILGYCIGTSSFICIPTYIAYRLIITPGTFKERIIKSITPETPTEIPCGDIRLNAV

[9] = target: C-X-C chemokine receptor type 2 (Homo sapiens) (UniProt P25025); test: Binding affinity to human CXCR2 at 10 uM by radioligand displacement assay relative to control
Homo sapiens [10] = organism: Homo sapiens; test: Binding affinity to GABA receptor (unknown origin) at 10 uM by radioligand displacement assay relative to control
[11] = target: 5-hydroxytryptamine receptor 2A (Homo sapiens) (UniProt P28223); test: Binding affinity to human 5-HT2A receptor at 10 uM by radioligand displacement assay relative to control
Sequence of 5-hydroxytryptamine receptor 2A (Homo sapiens) (P28223 whole entry): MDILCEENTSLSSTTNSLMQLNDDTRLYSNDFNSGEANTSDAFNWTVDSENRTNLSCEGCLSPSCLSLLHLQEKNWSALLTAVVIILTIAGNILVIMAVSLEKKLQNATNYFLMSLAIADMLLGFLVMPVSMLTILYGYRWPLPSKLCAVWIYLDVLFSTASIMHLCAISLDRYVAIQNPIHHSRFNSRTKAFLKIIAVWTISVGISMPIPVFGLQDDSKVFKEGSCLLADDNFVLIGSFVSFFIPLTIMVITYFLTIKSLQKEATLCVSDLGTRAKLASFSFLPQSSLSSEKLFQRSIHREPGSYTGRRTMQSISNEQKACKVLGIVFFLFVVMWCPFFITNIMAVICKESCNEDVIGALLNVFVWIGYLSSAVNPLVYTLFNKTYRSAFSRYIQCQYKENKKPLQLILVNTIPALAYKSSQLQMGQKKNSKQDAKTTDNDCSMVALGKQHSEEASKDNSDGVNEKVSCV

[12] = target: Sigma non-opioid intracellular receptor 1 (Homo sapiens, UniProt Q99720); test: Modulation of sigma 1 receptor (unknown origin) by radioligand displacement assay relative to control
[13] = target: D(2) dopamine receptor (Homo sapiens) (UniProt P14416); test: Binding affinity to human dopamine D2S receptor at 10 uM by radioligand displacement assay relative to control
Sequence of D(2) dopamine receptor (Homo sapiens) (P14416 whole entry): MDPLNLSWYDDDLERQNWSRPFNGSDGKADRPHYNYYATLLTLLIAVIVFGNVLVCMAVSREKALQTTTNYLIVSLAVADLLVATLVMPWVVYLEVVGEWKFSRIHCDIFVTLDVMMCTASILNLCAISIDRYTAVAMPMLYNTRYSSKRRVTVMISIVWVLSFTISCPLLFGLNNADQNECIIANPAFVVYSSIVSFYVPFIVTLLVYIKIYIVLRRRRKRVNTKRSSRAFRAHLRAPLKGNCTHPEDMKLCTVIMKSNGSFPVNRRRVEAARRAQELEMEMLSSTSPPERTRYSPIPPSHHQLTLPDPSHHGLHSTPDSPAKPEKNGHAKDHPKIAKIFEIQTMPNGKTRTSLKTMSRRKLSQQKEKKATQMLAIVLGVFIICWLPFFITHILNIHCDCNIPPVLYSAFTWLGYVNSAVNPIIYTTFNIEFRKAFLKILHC

[14] = target: Alpha-2A adrenergic receptor (Homo sapiens) (UniProt P08913); test: Binding affinity to adrenergic alpha2 receptor (unknown origin) at 10 uM by radioligand displacement assay relative to control
Sequence of Alpha-2A adrenergic receptor (Homo sapiens) (P08913 whole entry): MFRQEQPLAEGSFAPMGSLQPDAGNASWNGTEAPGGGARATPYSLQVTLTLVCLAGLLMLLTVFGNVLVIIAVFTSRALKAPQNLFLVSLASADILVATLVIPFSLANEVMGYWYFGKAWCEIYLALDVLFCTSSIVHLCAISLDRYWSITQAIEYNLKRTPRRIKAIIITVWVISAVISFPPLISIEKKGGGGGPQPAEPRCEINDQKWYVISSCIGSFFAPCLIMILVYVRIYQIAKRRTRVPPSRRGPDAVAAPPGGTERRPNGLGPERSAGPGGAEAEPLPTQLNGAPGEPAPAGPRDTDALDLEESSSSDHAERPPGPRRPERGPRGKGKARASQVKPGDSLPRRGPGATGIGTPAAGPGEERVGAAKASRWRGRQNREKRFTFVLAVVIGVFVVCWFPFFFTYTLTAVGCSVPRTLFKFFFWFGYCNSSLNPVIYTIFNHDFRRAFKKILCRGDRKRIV

Mus musculus [15] = test: Toxicity in ICR mouse assessed as effect on locomotor activity measured moved distance per 4 mins at 1 mg/kg, ip after 30 mins by open field test (reference value: 1124 121 cm); type: organism-based; set-up: dose 1 mg/kg, route intraperitoneal; details: in vivo
Homo sapiens [16] = organism: Homo sapiens; test: Binding affinity to GABA-gated chloride channel (unknown origin) at 10 uM by radioligand displacement assay relative to control
[17] = target: 5-hydroxytryptamine receptor 6 (Homo sapiens) (UniProt P50406); test: Binding affinity to human 5-HT6 receptor at 10 uM by radioligand displacement assay relative to control
Sequence of 5-hydroxytryptamine receptor 6 (Homo sapiens) (P50406 whole entry): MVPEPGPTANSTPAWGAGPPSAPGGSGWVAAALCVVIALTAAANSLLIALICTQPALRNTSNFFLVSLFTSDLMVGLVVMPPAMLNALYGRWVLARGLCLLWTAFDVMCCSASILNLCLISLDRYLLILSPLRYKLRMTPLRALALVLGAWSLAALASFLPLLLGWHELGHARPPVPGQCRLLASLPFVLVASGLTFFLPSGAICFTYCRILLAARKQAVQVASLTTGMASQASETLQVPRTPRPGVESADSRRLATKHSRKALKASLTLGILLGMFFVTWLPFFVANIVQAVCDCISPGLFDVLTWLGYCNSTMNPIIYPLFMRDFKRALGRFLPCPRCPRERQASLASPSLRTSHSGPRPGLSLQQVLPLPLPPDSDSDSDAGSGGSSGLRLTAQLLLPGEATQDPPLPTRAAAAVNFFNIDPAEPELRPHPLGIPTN

Mus musculus [18] = test: Toxicity in ICR mouse assessed as effect on locomotor activity measured moved distance per 4 mins at 10 mg/kg, ip after 60 mins by open field test (reference value: 623 136 cm); type: organism-based; set-up: dose 10 mg/kg, route intraperitoneal; details: in vivo
[19] = target: Sodium-dependent dopamine transporter (Homo sapiens) (UniProt Q01959); test: Binding affinity to human dopamine transporter at 10 uM by radioligand displacement assay relative to control
Sequence of Sodium-dependent dopamine transporter (Homo sapiens) (Q01959 whole entry): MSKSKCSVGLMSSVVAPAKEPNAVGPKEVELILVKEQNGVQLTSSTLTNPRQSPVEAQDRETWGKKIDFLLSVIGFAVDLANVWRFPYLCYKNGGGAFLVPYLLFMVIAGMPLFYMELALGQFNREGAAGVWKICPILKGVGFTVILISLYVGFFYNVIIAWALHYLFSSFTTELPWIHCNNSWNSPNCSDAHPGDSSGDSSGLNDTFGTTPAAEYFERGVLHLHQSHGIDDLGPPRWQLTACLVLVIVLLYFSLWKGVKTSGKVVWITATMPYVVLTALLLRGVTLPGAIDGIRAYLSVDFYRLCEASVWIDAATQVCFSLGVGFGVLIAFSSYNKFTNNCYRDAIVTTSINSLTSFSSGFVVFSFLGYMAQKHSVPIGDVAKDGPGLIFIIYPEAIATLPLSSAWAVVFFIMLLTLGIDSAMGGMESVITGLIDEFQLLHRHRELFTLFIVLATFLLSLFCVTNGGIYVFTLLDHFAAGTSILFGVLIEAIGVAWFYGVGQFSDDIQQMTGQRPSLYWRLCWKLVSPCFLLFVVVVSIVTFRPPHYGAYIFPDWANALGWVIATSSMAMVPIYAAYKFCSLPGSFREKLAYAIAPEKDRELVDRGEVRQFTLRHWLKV

Homo sapiens [20] = organism: Homo sapiens; test: Binding affinity to P2X receptor (unknown origin) at 10 uM by radioligand displacement assay relative to control
[21] = target: T1, Adrenergic receptor alpha-1 (Homo sapiens) (UniProt P35348+P25100+P35368); test: Binding affinity to adrenergic alpha1 receptor (unknown origin) at 10 uM by radioligand displacement assay relative to control
[22] = target: 5-hydroxytryptamine receptor 7 (Homo sapiens) (UniProt P34969); test: Binding affinity to human 5-HT7 receptor at 10 uM by radioligand displacement assay relative to control
Mus musculus [23] = test: Toxicity in ip dosed ICR mouse assessed as effect on motor coordination measured within 120 secs by rotarod test; type: organism-based; details: in vivo, 2 min
[24] = target: Cholecystokinin receptor type A (Homo sapiens) (UniProt P32238); test: Binding affinity to human CCK1 receptor at 10 uM by radioligand displacement assay relative to control
Sequence of Cholecystokinin receptor type A (Homo sapiens) (P32238 whole entry): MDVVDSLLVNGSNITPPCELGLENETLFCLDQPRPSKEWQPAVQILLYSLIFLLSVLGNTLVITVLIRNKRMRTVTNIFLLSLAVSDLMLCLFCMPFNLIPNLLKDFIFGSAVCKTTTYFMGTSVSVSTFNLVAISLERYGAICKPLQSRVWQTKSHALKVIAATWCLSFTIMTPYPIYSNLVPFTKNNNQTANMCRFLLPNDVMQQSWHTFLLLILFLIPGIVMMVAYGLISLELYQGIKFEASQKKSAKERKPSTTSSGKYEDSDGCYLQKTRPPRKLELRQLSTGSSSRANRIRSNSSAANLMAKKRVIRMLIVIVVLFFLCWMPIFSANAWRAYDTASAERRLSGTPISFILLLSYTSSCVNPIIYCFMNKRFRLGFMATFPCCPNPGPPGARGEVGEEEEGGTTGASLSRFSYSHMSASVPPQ

Mus musculus [25] = test: Toxicity in ICR mouse assessed as effect on locomotor activity measured moved distance per 4 mins at 100 mg/kg, ip after 180 mins by open field test (reference value: 436 125 cm); type: organism-based; set-up: dose 100 mg/kg, route intraperitoneal; details: in vivo
[26] = target: Sigma non-opioid intracellular receptor 1 (Rattus norvegicus) (UniProt Q9R0C9); test: Positive allosteric modulation of Wistar rat sigma 1 receptor assessed as potentiation of PRE-084 effect on electrically-stimulated vas deferens contraction at 10 uM preincubated for 10 mins followed by PRE-084 addition
In short: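 Isolated rat vas deferens, proximal ~15 mm segments, in K-H buffer at 32 °C gassed […], with 1.0 g passive tension and a 60 min adaptation. Field-stimulated at 0.1 Hz, 1 ms, 50 V. Cumulative PRE-084 (1–100 µM) was given, then washout and a 30 min rest. Test compound 10 µM was added for 10 min before cumulative PRE-084. Response is % increase over baseline amplitude; n=6, mean ± SEM, paired t-test.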

[27] = target: Galanin receptor type 1 (Homo sapiens) (UniProt P47211); test: Binding affinity to human GAL1 receptor at 10 uM by radioligand displacement assay relative to control
Sequence of Galanin receptor type 1 (Homo sapiens) (P47211 whole entry): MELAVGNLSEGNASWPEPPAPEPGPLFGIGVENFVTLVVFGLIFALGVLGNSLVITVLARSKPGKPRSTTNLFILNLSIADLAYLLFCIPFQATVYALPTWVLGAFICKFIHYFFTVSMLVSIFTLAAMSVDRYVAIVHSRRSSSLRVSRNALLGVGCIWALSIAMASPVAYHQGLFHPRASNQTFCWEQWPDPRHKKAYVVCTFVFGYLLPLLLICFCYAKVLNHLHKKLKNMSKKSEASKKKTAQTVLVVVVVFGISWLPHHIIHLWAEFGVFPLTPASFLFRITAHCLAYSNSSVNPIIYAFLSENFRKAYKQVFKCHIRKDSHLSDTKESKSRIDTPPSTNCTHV

[28] = target: T1, Adrenergic receptor alpha-1 (Homo sapiens); test: Binding affinity to human adrenergic alpha1 receptor at 10 uM by radioligand displacement assay relative to control
[29] = target: Muscarinic acetylcholine receptor M4 (Homo sapiens) (UniProt P08173); test: Binding affinity to human muscarinic M4 receptor at 10 uM by radioligand displacement assay relative to control
[30] = target: voltage-gated potassium channel (Homo sapiens, UniProt O43525+O43526+O95259+P16389+P17658+P22001+P22459+P22460+P48547+P51787+P56696+Q03721+Q09470+Q12809+Q14003+Q14721+Q16322+Q6PIU1+Q8NCM2+Q8TAE7+Q8TDN1+Q8TDN2+Q92953+Q96KK3+Q96L42+Q96PR1+Q96RP8+Q9BQ31+Q9H252+Q9H3M0+Q9NR82+Q9NS40+Q9NSA2+Q9NZV8+Q9UIX4+Q9UJ96+Q9UK17+Q9ULD8+Q9ULS6+Q9UQ05); test: Binding affinity to voltage-gated potassium channel (unknown origin) at 10 uM by radioligand displacement assay relative to control; type: protein assay
[31] = target: Cannabinoid receptor 1 (Homo sapiens) (UniProt P21554); test: Binding affinity to human CB1 receptor at 10 uM by radioligand displacement assay relative to control
Sequence of Cannabinoid receptor 1 (Homo sapiens) (P21554 whole entry): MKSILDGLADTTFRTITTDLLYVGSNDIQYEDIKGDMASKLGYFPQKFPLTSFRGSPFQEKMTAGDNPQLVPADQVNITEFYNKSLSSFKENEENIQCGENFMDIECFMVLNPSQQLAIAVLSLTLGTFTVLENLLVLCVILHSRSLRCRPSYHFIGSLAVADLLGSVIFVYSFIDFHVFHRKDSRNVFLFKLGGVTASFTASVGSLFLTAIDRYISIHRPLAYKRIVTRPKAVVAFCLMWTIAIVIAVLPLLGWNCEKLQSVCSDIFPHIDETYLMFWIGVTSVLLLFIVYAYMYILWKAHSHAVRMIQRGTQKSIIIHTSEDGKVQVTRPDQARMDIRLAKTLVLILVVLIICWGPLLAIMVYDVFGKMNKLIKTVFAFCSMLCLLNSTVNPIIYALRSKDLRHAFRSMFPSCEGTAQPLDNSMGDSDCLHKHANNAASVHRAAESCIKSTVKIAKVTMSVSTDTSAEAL

[32] = target: Mu-type opioid receptor (Homo sapiens) (UniProt P35372); test: Binding affinity to mu opioid receptor (unknown origin) at 10 uM by radioligand displacement assay relative to control
Sequence of Mu-type opioid receptor (Homo sapiens) (P35372 whole entry): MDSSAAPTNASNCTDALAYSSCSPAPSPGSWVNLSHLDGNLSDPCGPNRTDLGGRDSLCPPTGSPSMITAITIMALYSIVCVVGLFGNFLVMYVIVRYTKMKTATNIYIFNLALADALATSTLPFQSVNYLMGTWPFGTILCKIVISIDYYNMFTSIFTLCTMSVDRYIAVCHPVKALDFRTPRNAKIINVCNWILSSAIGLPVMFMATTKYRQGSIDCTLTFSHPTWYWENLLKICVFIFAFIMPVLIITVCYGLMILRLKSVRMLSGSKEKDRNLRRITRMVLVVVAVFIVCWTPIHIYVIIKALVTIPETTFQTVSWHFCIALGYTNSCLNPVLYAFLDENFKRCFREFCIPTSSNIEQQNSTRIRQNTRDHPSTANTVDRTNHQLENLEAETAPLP

SMILES: C[C@H]1[C@@H](c2ccccc2)CC(=O)N1CC(N)=O
- inhibition (Homo sapiens [1]): 3%
- inhibition (Homo sapiens [2]): 6%
- inhibition [3]: -5%
- Activity [4]: inactive
- Activity (Mus musculus [5]): Dose-dependent effect
- Activity (Mus musculus [6]): 194%
- inhibition [7]: -4%
- inhibition [8]: 5%
- inhibition [9]: 2%
- inhibition (Homo sapiens [10]): 13%
- inhibition [11]: 5%
- Activity [12]: > 20%
- inhibition [13]: 5%
- inhibition [14]: -4%
- Activity (Mus musculus [15]): 1402 cm
- inhibition (Homo sapiens [16]): -3%
- inhibition [17]: -10%
- Activity (Mus musculus [18]): 640 cm
- inhibition [19]: 4%
- inhibition (Homo sapiens [20]): 6%
- inhibition [21]: -5%
- inhibition [22]: -4%
- ED50 (Mus musculus [23]): 453 mg/kg
- inhibition [24]: 9%
- Activity (Mus musculus [25]): 450 cm
- Activity [26]: Active
- inhibition [27]: -2%
- inhibition [28]: -5%
- inhibition [29]: -3%
- inhibition at 10 µM [30]: -2%
- inhibition [31]: -3%
- inhibition [32]: -7%

— ChEMBL document CHEMBL2390917, “Synthesis and biological evaluation of 2-(5-methyl-4-phenyl-2-oxopyrrolidin-1-yl)-acetamide stereoisomers as novel positive allosteric modulators of sigma-1 receptor” (Bioorg Med Chem, 2013)
